Source: ChEMBL document CHEMBL3232932, “UPLC-MS-ELSD-PDA as a powerful dereplication tool to facilitate compound identification from small-molecule natural product libraries” (J Nat Prod, 2014)

Legend:
[1] = Retention time of the compound by ELSD chromatography; assay type: physicochemical
Outline: (§1)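 Waters Acquity UPLC with ELSD, PDA and single-quadrupole ESI-MS (positive and negative modes). Fractions from automated fractionation of plant extracts were run on a BEH C18 column (2.1 × 50 mm, 1.7 μm) at 1.0 mL/min. Mobile phase was H2O with 0.1% HCOOH against CH3CN or MeOH, with a 3.0 min total run. The gradient differed by run.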

[2] = Retention time of the compound by PDA chromatography; assay type: physicochemical; outline: as §1
[3] = Antiproliferative activity against mouse ependymoma cells harboring EPHB2 after 96 hrs by Cell-Titer Glo assay; assay type: functional, cell-based
Outline: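 Cells seeded in neurobasal medium in 384-well plates. Compounds were pin-transferred 24 h later, and DMSO and cycloheximide controls were included on each plate. Dose-response was run as a dilution series in triplicate. After 96 h incubation, cell number was read by CellTiter-Glo luminescence. Data were log10-transformed and percent inhibition calculated, and EC50 was derived.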

Row | Retention_time [1] [min] | Retention_time [2] [min] | SMILES | EC50 [3]
1 | 1.02 | 0.98 | COc1cc(O)c2c(c1)OC(c1ccc(O)c(O)c1)CC2=O (centres undefined) | –
2 | 0.9 | 0.92 | CC1=c2cc3c(cc2C(=O)OC1(C)C)=C(C)C(C)(C)OC3=O | –
3 | 0.91 | 0.87 | COc1ccc([C@@H]2CC(=O)c3c(O)cc(O)cc3O2)cc1O [HESPERETIN] | –
4 | 0.89 | 0.85 | COc1cc([C@@H]2CC(=O)c3c(O)cc(O)cc3O2)ccc1O [HOMOERIODICTYOL] | –

The remaining lines, values behind:

Row | SMILES | Retention_time [1] [min] | Retention_time [2] [min] | EC50 [3]
5 | COc1cc(C[C@H]2C(=O)OC[C@@H]2Cc2ccc3c(c2)OCO3)cc(OC)c1OC | 1.2 | – | –
6 | C=C1CC[C@@H]2[C@](C)(CCC[C@]2(C)C(=O)O)[C@H]1CCC(C)(O)C(O)CO (mixture of isomers) | 0.92 | – | > 100 µg/mL
7 | COc1cc([C@@H]2c3cc4c(cc3C[C@H]3COC(=O)[C@@H]32)OCO4)cc(OC)c1OC [DESOXYPODOPHYLLOTOXIN] | 1.18 | 1.15 | 1.93 nM
